According to ChEMBL document CHEMBL4425163, “Structure elucidation of anti-methicillin resistant Staphylococcus aureus (MRSA) flavonoids from balsam poplar buds” (Bioorg Med Chem, 2016):
Converted amounts (≈) assume the structure as drawn.

Assays:
Staphylococcus aureus [1] = test: Antibacterial activity against Staphylococcus aureus ATCC 25923 incubated […] by microdilution resazurin assay; format: functional
Staphylococcus aureus [2] = test: Antibacterial activity against methicillin resistant Staphylococcus aureus clinical isolate 1 incubated […] by microdilution resazurin assay; format: functional; conditions: Staphylococcus aureus, isolate 1; read-out: MIC
Staphylococcus aureus [3] = test: Antibacterial activity against methicillin resistant Staphylococcus aureus clinical isolate 3 incubated for 7 to 14 days by microdilution resazurin assay
Staphylococcus aureus [4] = test: Antibacterial activity against methicillin resistant Staphylococcus aureus clinical isolate 2 incubated […] by microdilution resazurin assay; format: functional; conditions: Staphylococcus aureus, isolate 2; read-out: MIC
Staphylococcus aureus [5] = test: Antibacterial activity against methicillin resistant Staphylococcus aureus clinical isolate 10 incubated […] by microdilution resazurin assay; format: functional; conditions: Staphylococcus aureus, isolate 10; read-out: MIC
Staphylococcus aureus [6] = test: Antibacterial activity against methicillin resistant Staphylococcus aureus clinical isolate 9 incubated […] by microdilution resazurin assay; format: functional; conditions: Staphylococcus aureus, isolate 9; read-out: MIC
[7] = Cytotoxicity against human WS1 cells by resazurin reduction assay; format: cell-based; conditions: Homo sapiens, WS1
Summary of the method: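 WS1 human fibroblast line; resazurin reduction test, slightly modified from an earlier method. Etoposide served as positive control.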

Staphylococcus aureus [8] = test: Antibacterial activity against methicillin resistant Staphylococcus aureus clinical isolate 8 incubated […] by microdilution resazurin assay; format: functional; conditions: Staphylococcus aureus, isolate 8; read-out: MIC
Staphylococcus aureus [9] = test: Antibacterial activity against methicillin resistant Staphylococcus aureus clinical isolate 5 incubated […] by microdilution resazurin assay; format: functional; conditions: Staphylococcus aureus, isolate 5; read-out: MIC
Staphylococcus aureus [10] = test: Antibacterial activity against methicillin resistant Staphylococcus aureus clinical isolate 7 incubated […] by microdilution resazurin assay; format: functional; conditions: Staphylococcus aureus, isolate 7; read-out: MIC
Staphylococcus aureus [11] = test: Antibacterial activity against methicillin resistant Staphylococcus aureus clinical isolate 6 incubated […] by microdilution resazurin assay; format: functional; conditions: Staphylococcus aureus, isolate 6; read-out: MIC
Staphylococcus aureus [12] = test: Antibacterial activity against methicillin resistant Staphylococcus aureus clinical isolate 4 incubated for 7 to 14 days by microdilution resazurin assay

## O=C(/C=C/c1ccccc1)OCC(C/C=C/c1ccc(O)cc1)C(c1ccc(O)cc1)c1c(O)cc(O)c(C(=O)CCc2ccccc2)c1O (racemic)
Staphylococcus aureus [1]; Staphylococcus aureus, ATCC 25923, read-out: MIC
  MIC: 50 µM (≈ 33.5 µg/mL)
Staphylococcus aureus [2]
  MIC: 25 µM (≈ 16.8 µg/mL)
Staphylococcus aureus [3]
  MIC: 13 µM (≈ 8.72 µg/mL)
Staphylococcus aureus [4]
  MIC: 25 µM (≈ 16.8 µg/mL)
Staphylococcus aureus [5]
  MIC: 25 µM (≈ 16.8 µg/mL)
Staphylococcus aureus [6]
  MIC: 25 µM (≈ 16.8 µg/mL)
[7]
  IC50: > 10 µM
Staphylococcus aureus [8]
  MIC: 25 µM (≈ 16.8 µg/mL)
Staphylococcus aureus [9]
  MIC: 3 µM (≈ 2.01 µg/mL)
Staphylococcus aureus [10]
  MIC: 25 µM (≈ 16.8 µg/mL)
Staphylococcus aureus [11]
  MIC: 25 µM (≈ 16.8 µg/mL)
Staphylococcus aureus [12]
  MIC: 25 µM (≈ 16.8 µg/mL)

## O=C(CCc1ccccc1)c1c(O)cc2c(c1O)CC(O)C(c1ccc(O)cc1)O2 (stereo in doubt; (-)-17)
Staphylococcus aureus [1]
  MIC: 25 µM (≈ 10.2 µg/mL)
Staphylococcus aureus [2]
  MIC: 50 µM (≈ 20.3 µg/mL)
Staphylococcus aureus [3]
  MIC: 50 µM (≈ 20.3 µg/mL)
Staphylococcus aureus [4]
  MIC: 50 µM (≈ 20.3 µg/mL)
Staphylococcus aureus [5]
  MIC: 50 µM (≈ 20.3 µg/mL)
Staphylococcus aureus [6]
  MIC: > 50 µM
[7]
  IC50: > 10 µM
Staphylococcus aureus [8]
  MIC: > 50 µM
Staphylococcus aureus [9]
  MIC: 50 µM (≈ 20.3 µg/mL)
Staphylococcus aureus [10]
  MIC: 25 µM (≈ 10.2 µg/mL)
Staphylococcus aureus [11]
  MIC: 50 µM (≈ 20.3 µg/mL)
Staphylococcus aureus [12]
  MIC: 50 µM (≈ 20.3 µg/mL)
